In ChEMBL document CHEMBL1141308, “The ansacarbamitocins: polar ansamitocin derivatives” (J Nat Prod, 2007) one finds Activity data, which are given here for eight compounds.

One assay deals with Septoria. Briefly: Antifungal activity against Septoria tritici at 25 ug/mL. It counts as functional. Summed up: (§1)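 In vitro antifungal screening assay against the named Septoria species, testing purified compounds at a single concentration of 25 µg/mL.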
A short description of assay [1]: Antifungal activity against Septoria nodorum at 25 ug/mL. It counts as functional. Summed up: as §1

Calls of active or inactive are those of the source. No cut-off for these calls is given here.

Take `CNC(=O)O[C@H]1CC(=O)N([C@H]2O[C@@H](COC(C)=O)[C@H](OC(N)=O)[C@@H](OC)[C@@H]2O)c2cc(cc(O)c2Cl)C/C(C)=C/C=C/[C@@H](OC)[C@@]2(O)C[C@H](OC(=O)N2)[C@@H](C)/C=C/1C`: the result (with Septoria; in assay [1]) was inactive.
Regarding `CNC(=O)O[C@H]1CC(=O)N([C@H]2O[C@@H](COC(C)=O)[C@H](OC(N)=O)[C@@H](O)[C@@H]2O)c2cc(cc(O)c2Cl)C/C(C)=C/C=C/[C@@H](OC)[C@@]2(O)C[C@H](OC(=O)N2)[C@@H](C)[C@H]2O[C@@]12C`, the result (in the assay with Septoria; in assay [1]) was inactive.
On to `CNC(=O)O[C@H]1CC(=O)N([C@H]2O[C@@H](CO)[C@H](OC(N)=O)[C@@H](O)[C@@H]2O)c2cc(cc(O)c2Cl)C/C(C)=C/C=C/[C@@H](OC)[C@@]2(O)C[C@H](OC(=O)N2)[C@@H](C)[C@H]2O[C@@]12C`, for which the outcome (in the assay with Septoria; in assay [1]) was inactive.
Turning to `CNC(=O)O[C@H]1CC(=O)N([C@H]2O[C@@H](CO)[C@H](OC(N)=O)[C@@H](OC)[C@@H]2O)c2cc(cc(O)c2Cl)C/C(C)=C/C=C/[C@@H](OC)[C@@]2(O)C[C@H](OC(=O)N2)[C@@H](C)[C@H]2O[C@@]12C`, the outcome (in the assay with Septoria; in assay [1]) was inactive.
Regarding `CNC(=O)O[C@H]1CC(=O)N([C@H]2O[C@@H](COC(C)=O)[C@H](OC(N)=O)[C@@H](OC)[C@@H]2O)c2cc(cc(O)c2Cl)C/C(C)=C/C=C/[C@@H](OC)[C@@]2(O)C[C@H](OC(=O)N2)[C@@H](C)[C@H]2O[C@@]12C`, the outcome (in the assay on Septoria; in assay [1]) was inactive.
Regarding `CNC(=O)O[C@H]1CC(=O)N([C@H]2O[C@@H](COC(C)=O)[C@H](OC(N)=O)[C@@H](O)[C@@H]2O)c2cc(cc(O)c2Cl)C/C(C)=C/C=C/[C@@H](OC)[C@@]2(O)C[C@H](OC(=O)N2)[C@@H](C)/C=C/1C`, the outcome (in the assay with Septoria; in assay [1]) was inactive.
As for `CNC(=O)O[C@H]1CC(=O)N([C@H]2O[C@@H](CO)[C@H](O)[C@@H](O)[C@@H]2O)c2cc(cc(O)c2Cl)C/C(C)=C/C=C/[C@@H](OC)[C@@]2(O)C[C@H](OC(=O)N2)[C@@H](C)[C@H]2O[C@@]12C`, the outcome (with Septoria; in assay [1]) was inactive.
For `CNC(=O)O[C@H]1CC(=O)N([C@H]2O[C@@H](CO)[C@H](O)[C@@H](OC)[C@@H]2O)c2cc(cc(O)c2Cl)C/C(C)=C/C=C/[C@@H](OC)[C@@]2(O)C[C@H](OC(=O)N2)[C@@H](C)[C@H]2O[C@@]12C`, the outcome (with Septoria; in assay [1]) was inactive.
